Results on 17 compounds are retold here after ChEMBL document CHEMBL4219244, “Blocking Alcoholic Steatosis in Mice with a Peripherally Restricted Purine Antagonist of the Type 1 Cannabinoid Receptor” (J Med Chem, 2018).

In one data set the target is Cannabinoid receptor 2 (Homo sapiens, UniProt P34972). Nature of the data set: Displacement of [3H]CP55940 from human CB2 expressed in CHOK1 cell membranes.
A short description of data set [1]: Aqueous kinetic solubility of the compound in 10 mM phosphate buffer at pH 1.6 after 90 mins by LC/MS analysis. The class given is physicochemical. The settings on record: read-out: Kinetic_solubility. In a few lines:
(§1)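 10 mM DMSO stocks diluted into 10 mM phosphate buffer (final DMSO 1%), shaken 90 min at room temperature, filtered through 0.4 μm plates. Filtrate concentration quantified by LC/MS against a six-point standard curve. Mean of three determinations.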

Data set [2] deals with Mus musculus. Kind of data set: Anti-hepatic steatosis activity in alcohol-induced hepatic steatosis C57BL/6 mouse model assessed as reduction in hepatic lipid accumulation at 1.25 mg/kg, po bid administered via gavage treated for 2 weeks by oil red o-staining based histopathological assay. The class given is functional, organism-based. In a few lines:
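Female C57BL6 mice on Lieber-DeCarli liquid diet; ethanol raised progressively 1 to 5% (v/v) over 15 days, then 4 further weeks; pair-fed controls on control diet. Drug suspended in 0.5% sodium carboxymethylcellulose, 1% NMP, 0.3% Tween 80, given 1.25 mg/kg twice daily by gavage for last 2 weeks. Liver sections (10 μm, OCT) stained with Oil Red O; droplets counted in six grids per image; n = 6 per group; ANOVA.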

Data set [3] deals with Mus musculus. Kind of data set: Suppression of CP55940-induced hypothermia in C57BL/6 mouse assessed as reduction in body temperature at 10 mg/kg, po administered via gavage pretreated for 30 mins followed by CP55940 addition measured at regular interval up to 4 hrs. It is filed as ADME, organism-based. The settings on record: in vivo. In a few lines: (§2)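 Female C57BL6 mice, acclimated 2 weeks, given test agent or vehicle by oral gavage; after 30 min, CP55940 0.56 mg/kg ip in corn oil. Rectal temperature recorded at regular intervals up to 4 h. Six animals per group; means and standard deviations; two-way ANOVA versus vehicle.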

A short description of data set [4]: Aqueous kinetic solubility of the compound in 10 mM phosphate buffer at pH 7.4 after 90 mins by LC/MS analysis. The class given is physicochemical. Particulars: read-out: Kinetic_solubility. In a few lines: as §1
Data set [5] is described as follows: Drug uptake in alcohol-induced hepatic steatosis C57BL/6 mouse model brain at 1.25 mg/kg, po bid administered via gavage treated for 2 weeks measured at 16 hrs post last dose by LC-MS method. It is filed as ADME, organism-based. Particulars: in vivo.
Data set [6] is described as follows: Drug uptake in C57BL/6 mouse brain at 1.25 mg/kg, po bid administered via gavage treated for 7 days measured at 0.5 to 24 hrs post last dose. The settings on record: in vivo. The class given is ADME, organism-based.
A further data set has as its target Cannabinoid receptor 1 (Homo sapiens, UniProt P21554). Nature of the data set: Displacement of [3H]CP55940 from human CB1 expressed in CHOK1 cell membranes.
The test system of data set [7] is Mus musculus. Nature of the data set: Suppression of CP55940-induced hypothermia in C57BL/6 mouse assessed as reduction in body temperature at 30 mg/kg, po administered via gavage pretreated for 30 mins followed by CP55940 addition measured at regular interval up to 4 hrs. The class given is ADME, organism-based. The settings on record: in vivo. In a few lines:
as §2

The species entered for a further data set is Homo sapiens. Kind of data set: Selectivity ratio of Ki for human CB2 to Ki for human CB1. In a few lines: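 Displacement of [3H]CP55940 binding to membranes from CHO cells overexpressing human CB1 or human CB2. Ki was determined at each receptor, and the ratio was taken as Ki(hCB2)/Ki(hCB1). Values are averages of three to six measurements.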
A short description of data set [8]: Drug uptake in C57BL/6 mouse brain at 5 mg/kg, po after 0.6 to 24 hrs by LC-MS method. The class given is ADME, organism-based. Particulars: in vivo.

SMILES strings stand for the structures. Active and inactive are the calls of the source. No cut-off for these calls is given here. A value given as a limit tells only on which side of the number the result lay.

Cannabinoid receptor 2, sequence (P34972 whole entry): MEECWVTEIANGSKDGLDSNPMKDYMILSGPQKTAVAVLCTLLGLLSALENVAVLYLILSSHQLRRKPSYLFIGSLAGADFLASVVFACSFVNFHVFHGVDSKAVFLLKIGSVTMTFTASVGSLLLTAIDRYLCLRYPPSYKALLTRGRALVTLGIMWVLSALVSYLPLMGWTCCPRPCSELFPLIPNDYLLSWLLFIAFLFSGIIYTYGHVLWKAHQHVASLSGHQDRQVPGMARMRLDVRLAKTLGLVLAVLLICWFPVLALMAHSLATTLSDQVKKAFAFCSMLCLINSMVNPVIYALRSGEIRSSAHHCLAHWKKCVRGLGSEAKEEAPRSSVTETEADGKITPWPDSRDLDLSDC
Cannabinoid receptor 1, sequence (P21554 whole entry): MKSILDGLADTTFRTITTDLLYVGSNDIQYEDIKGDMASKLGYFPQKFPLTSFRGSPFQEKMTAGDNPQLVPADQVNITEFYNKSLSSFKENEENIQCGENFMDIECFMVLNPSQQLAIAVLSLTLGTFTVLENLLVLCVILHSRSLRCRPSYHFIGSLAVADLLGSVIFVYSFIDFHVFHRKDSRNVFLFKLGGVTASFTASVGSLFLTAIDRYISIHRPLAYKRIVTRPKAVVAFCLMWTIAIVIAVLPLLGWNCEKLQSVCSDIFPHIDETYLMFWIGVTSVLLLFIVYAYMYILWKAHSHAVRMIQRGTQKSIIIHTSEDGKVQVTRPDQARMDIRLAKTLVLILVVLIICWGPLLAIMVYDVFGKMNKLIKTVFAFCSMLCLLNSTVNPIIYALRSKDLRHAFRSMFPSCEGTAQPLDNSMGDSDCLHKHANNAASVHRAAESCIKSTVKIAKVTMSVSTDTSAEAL

Consider `N#Cc1ccc(N2CCN(c3ncnc4c3nc(-c3ccccc3Cl)n4-c3ccc(Cl)cc3)CC2)cc1`, for which the Ki at Cannabinoid receptor 2 was more than 10000 nM.
With `Clc1ccc(-n2c(-c3ccccc3Cl)nc3c(N4CCN(Cc5ccccc5Cl)CC4)ncnc32)cc1`, the solubility kinetic at […] is more than 200 µM in data set [1] and less than 0.4 µM in data set [4]. Moreover, the result in the data set on Mus musculus [2] was Active. Besides, in the data set on Mus musculus [3], the Activity result is on record as “Non-Toxic”. For the same compound, the Drug uptake result in data set [5] and in data set [6] was “Not Active” in each case.
Regarding `N#Cc1ccccc1N1CCN(c2ncnc3c2nc(-c2ccccc2Cl)n3-c2ccc(Cl)cc2)CC1`, on Cannabinoid receptor 2, the Ki was more than 10000 nM.
As for `COc1ccccc1N1CCN(c2ncnc3c2nc(-c2ccccc2Cl)n3-c2ccc(Cl)cc2)CC1`, the Ki on Cannabinoid receptor 1 turned out to be 2 nM; at Cannabinoid receptor 2, 5000 nM.
For `CCNC1(C(N)=O)CCN(c2ncnc3c2nc(-c2ccccc2Cl)n3-c2ccc(Cl)cc2)CC1` [OTENABANT], the Activity entry with Mus musculus [7] is given as “Toxic”.
In the case of `Oc1cccc(N2CCN(c3ncnc4c3nc(-c3ccccc3Cl)n4-c3ccc(Cl)cc3)CC2)c1`, the Ki on Cannabinoid receptor 1 was 25 nM; on Cannabinoid receptor 2 it was more than 10000 nM.
At Cannabinoid receptor 2, `Clc1ccc(CN2CCN(c3ncnc4c3nc(-c3ccccc3Cl)n4-c3ccc(Cl)cc3)CC2)cc1` registered a Ki of more than 10000 nM.
Still for that read-out and setting: as for `COc1ccc(N2CCN(c3ncnc4c3nc(-c3ccccc3Cl)n4-c3ccc(Cl)cc3)CC2)cc1`, the figure is more than 10000 nM.
As to `Clc1ccc(-n2c(-c3ccccc3Cl)nc3c(N4CCN(CCc5ccncc5)CC4)ncnc32)cc1`, in the data set filed under Homo sapiens, the Ratio Ki is 52. Moreover, the figures for the Ki at Cannabinoid receptor 1 and at Cannabinoid receptor 2 were 12 nM and 630 nM, respectively.
The compound `Cc1ccccc1CN1CCN(c2ncnc3c2nc(-c2ccccc2Cl)n3-c2ccc(Cl)cc2)CC1` returned a Ki at Cannabinoid receptor 2 of 4600 nM.
For `Clc1ccc(-n2c(-c3ccccc3Cl)nc3c(N4CCN(c5ccccc5)CC4)ncnc32)cc1`, the Ki at Cannabinoid receptor 2 was more than 10000 nM.
For `Cc1c(C(=O)NN2CCCCC2)nn(-c2ccc(Cl)cc2Cl)c1-c1ccc(Cl)cc1` [RIMONABANT], the Drug uptake result in data set [8] is listed as “Active”.
Take `Clc1ccc(-n2c(-c3ccccc3Cl)nc3c(N4CCN(Cc5ccccc5)CC4)ncnc32)cc1`: the Ratio Ki in the data set listed under Homo sapiens came out at 110. Further, the Ki on Cannabinoid receptor 1 amounted to 4 nM; at Cannabinoid receptor 2 it was 430 nM.
As for `N#CC(c1ccccc1)N1CCN(c2ncnc3c2nc(-c2ccccc2Cl)n3-c2ccc(Cl)cc2)CC1` (stereo not given), the Ratio Ki in the data set filed under Homo sapiens was 66. In addition, the values for the Ki on Cannabinoid receptor 1 and at Cannabinoid receptor 2 were 7 nM and 460 nM, respectively.
The compound `COc1ccc(CN2CCN(c3ncnc4c3nc(-c3ccccc3Cl)n4-c3ccc(Cl)cc3)CC2)cc1` returned a Ki on Cannabinoid receptor 2 of more than 10000 nM.
`FC(F)(F)Oc1ccccc1CN1CCN(c2ncnc3c2nc(-c2ccccc2Cl)n3-c2ccc(Cl)cc2)CC1` registered a Ki on Cannabinoid receptor 2 of more than 10000 nM.
Regarding `Cc1ccc(CN2CCN(c3ncnc4c3nc(-c3ccccc3Cl)n4-c3ccc(Cl)cc3)CC2)cc1`, on Cannabinoid receptor 2, the Ki was more than 10000 nM.

What is called Ki is a dissociation constant, usually derived from enzyme kinetics or from competition with a known ligand. High values mean lower affinity, low ones higher affinity.
